Experimental data of several laboratories.
Compare with care: the assays were run in different laboratories.
Target: Activin receptor type-2A (ACVR2A, Homo sapiens, UniProt P27037)

| SMILES | effect on | method | concentration | remaining binding [%] |
| --- | --- | --- | --- | --- |
| CN(CCCC(F)(F)F)c1nccc(-c2cnn3ncccc23)n1 | binding |  | 1 µM | 100 |
| O=C(NCC1CCOCC1)c1n[nH]cc1NC(=O)c1c(F)cccc1F | binding | competition with immobilised ligand | 1 µM | 85 |
| O=C(c1ccc(Nc2nccc(-c3cc4ccccc4s3)n2)cc1)N1CCC(N2CCCC2)CC1 | binding | competition with immobilised ligand | 1 µM | 90 |
| CCOC(=O)c1cc2cc(-c3cc(C(=O)NCc4ccc(C(=O)O)cc4)nn3C)ccc2[nH]1 | cell-free assay | competition with immobilised ligand | 0.1 µM | 59 |
| O=C(c1ccc(Nc2ncc(Cl)c(-c3ccc(Cl)s3)n2)cc1)N1CCC(N2CCCC2)CC1 | binding | competition with immobilised ligand | 1 µM | 71 |
| N[C@@H]1CCN(c2nccc(-c3cnn4ncccc34)n2)C1 | binding |  | 1 µM | 100 |
| O=c1nc(-c2ccccn2)sc2ccccc12 | cell-free assay | competition with immobilised ligand | 1 µM | 91 |
| FC(F)(F)Oc1cccc(-c2cnc3ccc(-c4ccncc4)nn23)c1 | cell-free assay | competition with immobilised ligand | 5 µM | 77 |
| CN(c1nccc(-c2cnn3ncccc23)n1)C1CC1 | binding |  | 1 µM | 100 |
| c1cncc(-c2cccc(Nc3nccc(NC4CCCCC4)n3)c2)c1 | binding | competition with immobilised ligand | 10 µM | 70 |
| CCN1CCN(Cc2ccc(C(=O)Nc3ccc(C)c(Oc4ccc5c(c4)CC(=O)N5)c3)cc2C(F)(F)F)CC1 | binding | competition with immobilised ligand | 1 µM | 100 |
| C[C@H]1CCN(c2nccc(-c3cnn4ncccc34)n2)C1 | binding |  | 1 µM | 96 |
| CN(C)CC#Cc1ccc(OCCCc2sc(N3CCc4cccc(C(=O)Nc5nc6ccccc6s5)c4C3)nc2C(=O)O)c(F)c1 | cell-free assay | competition with immobilised ligand | 1 µM | 94 |
| Nc1ncc2c(n1)-c1c([nH]c3ccc(C#CC4CC4)cc13)CCCC2 | binding | competition with immobilised ligand | 1 µM | 91 |
| CN([C@@H]1CCc2c(CC(=O)O)c3ccccc3n2C1)S(=O)(=O)c1ccc(F)cc1 | cell-free assay | competition with immobilised ligand | 1 µM | 100 |
| O=C(NCCCN1CCOCC1)c1ccc(Nc2nccc(-c3cc4ccccc4s3)n2)cc1 | binding | competition with immobilised ligand | 1 µM | 58 |
| CC(=O)Nc1c(C(C)=O)c(=O)n(C)c2nc(-c3ccc(Cl)cc3Cl)c(-c3ccc(Cl)cc3)cc12 | cell-free assay | competition with immobilised ligand | 1 µM | 100 |
| CN(C)c1ncc(F)c(-c2cnn3ncccc23)n1 | binding |  | 1 µM | 95 |
| O=C1NC(c2ccccn2)Sc2ccccc21 (stereo not shown) | cell-free assay | competition with immobilised ligand | 1 µM | 100 |
| CNC(=O)[C@@H]1CC[C@@H](n2c(-c3ccc4cnccc4c3)nc3ccc(C(=O)NCc4cccc(C(N)=O)c4)cc32)C1 | binding | competition with immobilised ligand | 1 µM | 100 |
| CN(C)c1nccc(-c2cnn3ncccc23)n1 | binding |  | 1 µM | 90 |
| O=C(NCCCC1CCCCC1)c1ccc(CNC(=O)c2cnn(-c3ccccc3)c2C(F)(F)F)cc1 | cell-free assay | competition with immobilised ligand | 0.1 µM | 83 |
